PRMT1 inh = PRMT1 (human) inhibition, primary screen; recombinant PRMT1, activity-based probe fluorescence polarization; AID 652257; 370,000 tested, 1.3% active; Q99873; inhibition, % at 2.79 µM;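 active = inhibition above about 21% made by adding two undisclosed values, limit read from the data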
Target sequence (Q99873 whole entry, looked up): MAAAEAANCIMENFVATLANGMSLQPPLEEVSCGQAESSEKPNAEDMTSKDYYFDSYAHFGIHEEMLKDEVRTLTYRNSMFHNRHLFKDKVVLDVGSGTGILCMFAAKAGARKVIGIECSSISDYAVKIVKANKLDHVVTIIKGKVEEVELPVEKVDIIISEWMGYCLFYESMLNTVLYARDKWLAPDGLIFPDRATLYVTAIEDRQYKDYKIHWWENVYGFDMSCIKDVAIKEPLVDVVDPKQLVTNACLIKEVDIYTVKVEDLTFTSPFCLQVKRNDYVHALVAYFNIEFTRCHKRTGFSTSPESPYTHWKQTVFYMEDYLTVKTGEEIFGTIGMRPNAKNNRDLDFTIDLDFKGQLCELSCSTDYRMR
SIAE primary = inhibitors of human sialic acid acetylesterase SIAE; Q9HAT2; SIAE FP-Rh probe binding, fluorescence polarization; inhibition, % at 9.66 µM; 370,000 tested, 0.69% active;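 active = inhibition above a cutoff: mean of compounds within the control limits plus 3 SD of those, cut at about 17% in these data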;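 also: 0% = plate median of compound wells and 100% = probe without SIAE protein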
TCR-CD3 inh = inhibitors of human TCR-CD3 interaction; AID 651800; inhibition, % at 9.4 µM; 360,000 tested, 0.37% active; TAMRA-labeled TCR probe fluorescence, biochemical; in the data active = inhibition above about 19%;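 also: recombinant mutant TCR 2C K166C tagged with TAMRA read by polarization; 0% = receptor in buffer alone and 100% = receptor with positive control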
rCAG binder = r(CAG) repeat RNA binding; TO-PRO-1 dye displacement fluorescence; inhibition, % at 3 µM; 370,000 tested, 1.3% active;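 active = inhibition above the plate cutoff, the mean of all test compounds on that plate plus 3 SD, cut at about 35% in these data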;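 also: 0% = DMSO alone and 100% = 100 µM mitoxantrone as full dye displacement; higher means more dye released from RNA so lower well fluorescence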
ABHD4 inh = inhibitors of mouse ABHD4; Q8VD66; 370,000 tested, 0.54% active; inhibition, % at 8.92 µM; AID 720543; purified mABHD4, FP-Rh probe fluorescence polarization;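 active = inhibition exceeding the mean over every tested compound plus 3 SD, cut at about 30% in these data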;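 also: 0% = plate median of compound wells and 100% = S159A mutant with DMSO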
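Test system: mouse ABHD4 enzyme, wild type. Reagent: FP-Rh fluorescent activity-based probe, added after compound pre-incubation. Timing: pre-incubation 45 min, probe exposure 60 min, at 25 °C. Technique: FP readout, ex 525 nm / em 598 nm. Benchmarks: high control S159A mutant with DMSO, low control median of compound wells.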
SIAE confirm = confirmation of human SIAE inhibitors; AID 1117263; SIAE FP-Rh activity-based probe, fluorescence polarization; 2,300 tested, 13% active; inhibition, % at 9.66 µM; shares compounds with SIAE primary;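 active = mean inhibition of the replicates above the hit cutoff set in the primary screen, cut at about 17% in these data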;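 also: 0% = SIAE with DMSO and probe and 100% = probe without SIAE; inhibitors lower polarization as more probe stays unbound to SIAE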
* hit, by the source's call; nt = no result shown. This is a sample that favours compounds with a hit; in the whole collection about 3.3% have one here.

SMILES | PRMT1 inh | SIAE primary | TCR-CD3 inh | rCAG binder | ABHD4 inh | SIAE confirm
CSc1ccccc1NC(=O)Nc1cccc(Cl)c1 | 0 | -16 | 9 | 7 | -27 | nt
C=CCN(C)C(C#CCCCC)c1ccccc1 (stereo unspecified) | 2 | 3 | nt | nt | 1 | nt
O=c1/c(=C/c2ccco2)sc2n1CN(c1cccc(Br)c1)CN=2 | 12 | -1 | 3 | 2 | 28 | nt
c1ccc(-c2nc(-c3cccs3)[nH]c2-c2ccccc2)cc1 | 2 | 2 | -3 | 0 | -1 | nt
Cc1cc(C)c2[nH]c(C(=O)Nc3ccc4c(c3)OCO4)cc2c1 | -2 | 18* | 1 | 27 | 12 | 0
CN(C)c1ccc(C(CNS(=O)(=O)c2ccc(F)c(F)c2)c2c[nH]c3ccccc23)cc1 (stereo unspecified) | 1 | 27* | 4 | 13 | -10 | 3
CCC(=O)Nc1sc(Cc2ccccc2)c(C)c1C(N)=O | 11 | -7 | 3 | 2 | -10 | nt
COc1cccc(C(=O)/C=C/Nc2ccc(S(=O)(=O)Nc3onc(C)c3C)cc2)c1 | -1 | -4 | -4 | 13 | -2 | nt
COc1ccc(-c2oc3cc(O)c(OC)c(O)c3c(=O)c2OC)cc1 | 2 | 13 | 5 | 19 | -8 | nt
CCC(c1nnc(SCC(=O)Nc2cc(C)on2)o1)N(C)C (stereo unspecified) | 5 | -2 | -9 | 1 | -7 | nt
CCC[C@H]1[C@@H](N(C)Cc2ccccc2)CC[C@@]23CCCN2C(=O)CCC[C@@H]13 | -5 | 4 | nt | nt | 5 | nt
CCCCN(C(=O)C1=COCCO1)c1c(N)n(CCC)c(=O)[nH]c1=O | 0 | 20* | 3 | -4 | 0 | -6
Cc1c(NC(=S)NC(=O)C(c2ccccc2)c2ccccc2)cccc1C(=O)O | -1 | 17* | 2 | 14 | 4 | -4
O=C(NC1CC1)c1cccc(S(=O)(=O)Nc2ccccc2F)c1 | -1 | 17* | 9 | 2 | -2 | -3
Cc1ccc(O)c(/C=N/NC(=O)c2[nH]ncc2Br)c1 | -1 | 1 | 13 | 2 | -1 | nt
O=C(NNC(=O)C1CC1c1ccccc1)c1cccc([N+](=O)[O-])c1 (stereo unspecified) | 1 | 18* | -1 | 1 | -1 | 1
O=C(CCN1C(=O)/C(=C/c2ccc(Cl)cc2)SC1=S)Nc1ccc(C(=O)O)cc1 | 0 | 2 | 1 | 4 | 3 | nt
O=C(O)/C(=C\c1ccc(Cl)cc1)c1ccc(S(=O)(=O)N2CCCC2)s1 | -1 | 3 | 4 | 27 | 1 | nt
COc1cccc(NC(=S)N/N=C2\CC(C)(C)Oc3ccc(O)cc32)c1 | -3 | 36* | -2 | 16 | 9 | 21*
CC1(C)C/C(=N\NC(=S)Nc2ccccc2F)c2cc(O)ccc2O1 | -2 | 37* | 1 | 18 | 21 | 38*
COc1ccc(S[C@]2(C(=O)NCCc3ccccc3)CC(=O)N[C@@H]2c2ccc(OC)cc2)cc1 | -6 | 4 | nt | 2 | -6 | nt
CN(C(=O)[C@@H](C1CC1)[C@@H](O)c1ccc(Cl)cc1)c1ccccc1 | 0 | 6 | nt | -2 | 3 | nt
COc1ccccc1NC(=O)Nc1ccc(NC(=O)c2ccccc2O)cc1 | -2 | 51* | 1 | 19 | -16 | 26*
CCC(C)[C@H](NC(=O)Nc1ccccc1F)C(=O)OC (stereo partly specified) | -2 | 22* | 6 | 2 | 3 | 0
COc1cccc(OC[C@@H](O)CN2CCC(C(O)(c3ccccc3)c3ccccc3)CC2)c1 | -4 | 3 | nt | -1 | 7 | nt
SMILES | PRMT1 inh | SIAE primary | TCR-CD3 inh | rCAG binder | ABHD4 inh | SIAE confirm
COc1cccc(-c2cc(CNC(=O)[C@H]3O[C@@H](n4ccc(=O)[nH]c4=O)[C@H](O)[C@@H]3O)no2)c1 | -2 | 75* | 7 | 1 | 6 | 68*
C=CCNC(=S)N/N=C/c1ccc(-c2ccc(OC)cc2)o1 | 5 | 19* | 3 | 5 | 14 | 2
O=C1CC(c2ccco2)CC(O)=C1C=Nc1ccccc1-c1ccccc1 (stereo unspecified) | -4 | 27* | -2 | -6 | 0 | 0
COC(=O)c1c(NC(=O)c2ccccc2N(C)S(=O)(=O)c2ccccc2)sc2c1CCCC2 | 6 | -5 | 3 | 7 | -7 | nt
CC(C(=O)N(C)C1CCS(=O)(=O)C1)N1C(=O)/C(=C/c2ccc(F)cc2)SC1=S (stereo unspecified) | 1 | 0 | 1 | 4 | -17 | nt
Nc1cc(=O)[nH]c(SCC(=O)Nc2cccc([N+](=O)[O-])c2)n1 | 4 | -5 | -7 | 3 | -2 | nt
COC(=O)CNC(=O)[C@H](Cc1ccccc1)NC1(C(=O)NCCc2c[nH]c3ccccc23)CCCCC1 | -10 | 3 | nt | nt | -8 | nt
Nc1ncnc2c1ncn2[C@@H]1O[C@H](C(=O)N2CCC(F)(F)CC2)[C@@H](O)[C@H]1O | 1 | 52* | 5 | 2 | -2 | 57*
COc1cc(/C=C(/C#N)c2ccc(C)cc2)ccc1Oc1ccc([N+](=O)[O-])cn1 | -2 | 35* | 2 | 2 | -12 | -2
Cc1cc(C)cc(C(=O)NC(CC(N)=O)c2ccc(N3CCN(c4ccccc4)CC3)c([N+](=O)[O-])c2)c1 (stereo unspecified) | -3 | 21* | -4 | 10 | -3 | 6
C[C@@H]1CN([C@H](C)CO)C(=O)c2cc(Br)cnc2O[C@@H]1CN(C)C(=O)c1cccc(F)c1 | -3 | 17* | 1 | 3 | 0 | 2
O=S(=O)(NCC(c1ccccc1)N1CCC(O)CC1)c1ccc(Cl)cc1 (stereo unspecified) | 1 | -2 | -1 | -2 | 0 | nt
C/C(=N\NC(=O)c1c[nH]c2ccccc12)c1ccccn1 | 1 | -3 | 6 | 7 | -10 | nt
COc1cc(NC(=O)c2cc(C)on2)c(OC)cc1Cl | 2 | -3 | nt | nt | 7 | nt
CCOc1cc(C(=O)Nc2ccc(C)cc2C)ccc1OCC(=O)N1CCCCC1 | -2 | 4 | -4 | -4 | 2 | nt
O=C(Nc1ccccc1)/C(=C/c1cccnc1)NC(=O)c1ccco1 | -3 | 20* | 3 | 0 | 6 | 3
CCOC(=O)Cn1cc(CN2CCS(=O)(=O)N(Cc3ccc(OC)cc3)C(C(=O)OC)C2)nn1 (stereo unspecified) | 4 | 2 | nt | 2 | 4 | nt
Cc1nc2c(o1)CCc1ccccc1C2O (stereo unspecified) | -2 | 41* | 2 | -1 | 6 | 4
CCOC(=O)C1=C(c2ccccc2)NC(=O)NC1c1ccc(O)c(OCC)c1 (stereo unspecified) | -2 | 19* | 3 | -2 | 3 | -1
O=C(Nc1ccc(Br)cc1Br)Nc1cccc2[nH]c([C@@H]3O[C@H](CO)[C@@H](O)[C@H](O)[C@H]3O)nc12 | 2 | 19* | 9 | 9 | 1 | 2
CCC/C(C)=N/NC(=O)c1ccccc1O | -1 | 1 | 5 | 1 | 5 | nt
CCS(=O)(=O)Nc1ccc2c(c1)C(=O)N(C)[C@@H]1CC[C@H](CC(=O)NCCCN3CCOCC3)O[C@H]1CO2 | -6 | 18* | nt | 1 | -4 | 19*

Compound activity deposited in PubChem by The Scripps Research Institute Molecular Screening Center.
